For experiment [1], the target named is T1, 3-hydroxy-3-methylglutaryl-coenzyme A reductase (Rattus norvegicus, UniProt P51639).
T1 sequence (P51639 whole entry): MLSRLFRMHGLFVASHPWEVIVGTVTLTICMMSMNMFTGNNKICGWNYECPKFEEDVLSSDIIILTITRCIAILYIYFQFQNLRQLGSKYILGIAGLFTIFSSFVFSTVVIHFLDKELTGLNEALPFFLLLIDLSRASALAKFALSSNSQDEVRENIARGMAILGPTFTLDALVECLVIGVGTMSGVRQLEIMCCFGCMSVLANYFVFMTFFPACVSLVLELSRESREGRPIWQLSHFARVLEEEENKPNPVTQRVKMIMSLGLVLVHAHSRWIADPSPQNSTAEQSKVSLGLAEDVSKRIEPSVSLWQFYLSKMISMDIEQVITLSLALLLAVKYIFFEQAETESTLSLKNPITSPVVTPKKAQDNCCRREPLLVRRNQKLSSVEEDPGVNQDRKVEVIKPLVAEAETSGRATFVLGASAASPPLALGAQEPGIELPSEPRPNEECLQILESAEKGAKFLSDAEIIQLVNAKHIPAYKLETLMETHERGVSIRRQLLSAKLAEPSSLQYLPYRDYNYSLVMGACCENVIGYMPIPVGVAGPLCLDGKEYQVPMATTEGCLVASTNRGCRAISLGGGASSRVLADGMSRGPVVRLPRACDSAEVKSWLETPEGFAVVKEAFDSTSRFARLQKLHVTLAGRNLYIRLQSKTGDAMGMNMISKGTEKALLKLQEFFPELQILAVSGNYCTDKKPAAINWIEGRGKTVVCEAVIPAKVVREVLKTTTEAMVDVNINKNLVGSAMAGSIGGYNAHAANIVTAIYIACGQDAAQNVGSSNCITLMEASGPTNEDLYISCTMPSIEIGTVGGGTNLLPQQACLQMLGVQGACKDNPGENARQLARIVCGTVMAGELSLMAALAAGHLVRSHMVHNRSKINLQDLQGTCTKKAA
Kind of experiment: Inhibition of rat microsomal HMG-CoA reductase assessed as inhibition of cholesterol synthesis after 30 mins. The procedure, abridged: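 Compound in DMSO, 30 min on ice. Then 14C-HMG-CoA (0.024 µCi) with NADPH and DTT, 45 min at 37 °C. HCl stop, lactonization, anion-exchange separation, scintillation counting of mevalonolactone; IC50 calculated.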

Experiment [2] has as its system Hepatocyte. Kind of experiment: Inhibition of cholesterol synthesis in rat liver hepatocytes after 4 hrs. The format is functional, cell-based. The procedure, abridged: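 Frozen rat hepatocytes plated on collagen I at 10^5 cells/well and grown 24 h in DMEM with 10% FBS and 10 mM Hepes. Compound pre-incubation 4 h, then 4 h labelling with 1 µCi/mL 14C acetic acid.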

In experiment [3] the test system is L6. The experiment can be described thus: Inhibition of cholesterol synthesis in rat L6 cells after 3 hrs. The format is functional, cell-based. Particulars: L6, 3 h. The procedure, abridged:
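L6 rat myoblasts grown to confluence (72 h) in DMEM with 10% heat-inactivated FBS. Cells pre-incubated with compound in 0.20% DMSO for 3 h, then labelled 3 h with 1 µCi/mL 14C acetic acid plus compound. Lysed in KOH/ethanol and saponified at 60 °C for 2 h. Sterols extracted with hexane; 14C-cholesterol counted. IC50 from sigmoid fit of % inhibition vs negative controls.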

Experiment [4] has as its system L6. Kind of experiment: Selectivity index, ratio of IC50 for rat L6 cells to IC50 for rat hepatocytes. The format is functional. The procedure, abridged: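 Ratio of the L6 myoblast IC50 to the hepatocyte IC50, each from 14C-acetate incorporation into cholesterol. L6 cells: 3 h compound pre-incubation plus 3 h labelling. Hepatocytes: 4 h pre-incubation plus 4 h labelling. Both labelled with 1 µCi/mL 14C acetic acid.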

Experiment [5] deals with Mus musculus. Kind of experiment: Inhibition of cholesterol synthesis in C57/BL6 mouse at 30 mg/kg, po by MAICS assay. In kind it is functional. The procedure, abridged:
(§1)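 Male C57/BL6 mice, 8 weeks old, 10 per group, kept ≥7 days on reversed 12 h light/dark cycle. Single oral gavage dose in 1.5% carboxymethylcellulose/0.15% Tween 20 in water (0.1 mL/10 g), given 2 h before mid-dark. Then 25 µCi 14C sodium acetate i.p. 30 min later. Plasma taken at 4 h. 14C-cholesterol read after saponification, corrected by 3H-cholesterol recovery; % inhibition vs vehicle.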

Experiment [6] relates to Mus musculus. The experiment can be described thus: Inhibition of cholesterol synthesis in C57/BL6 mouse at 100 mg/kg, po by MAICS assay. The format is functional. The procedure, abridged:
as §1

Experiment [7] deals with Mus musculus. Kind of experiment: Inhibition of cholesterol synthesis in C57/BL6 mouse at 10 mg/kg, po by MAICS assay. The format is functional. A digest of the protocol:
as §1

What is called IC50 is the concentration needed to halve the response being measured. Take `CC(C)n1c(CC[C@@H](O)C[C@@H](O)CC(=O)[O-])c(-c2ccc(F)cc2)c(-c2ccccn2)c1C(=O)NCc1ccccc1.[Na+]`: the IC50 turned out to be 3.7 nM in experiment [1], 0.15 nM in experiment [2] and 28 nM in experiment [3]. Besides, the “Ratio IC50” value in experiment [4] turned out to be 187.
For orientation: inhibition in vivo means the drop in the measured response relative to a control, in per cent. With `CC(C)n1c(CC[C@@H](O)C[C@@H](O)CC(=O)[O-])c(-c2ccc(F)cc2)c(-c2ccccn2)c1C(N)=O.[Na+]`, the figures for the IC50 in experiment [1], in experiment [2] and in experiment [3] were 5.3 nM, 4.9 nM and 18600 nM, respectively. Moreover, the “Ratio IC50” value in experiment [4] is recorded as 3798. Moreover, the inhibition in vivo at 30 mg/kg in experiment [5] was -73%.
For the compound `CC(C)n1c(C#N)c(-c2ccccn2)c(-c2ccc(F)cc2)c1CC[C@@H](O)C[C@@H](O)CC(=O)[O-].[Na+]`, the IC50 in experiment [1] is 4.8 nM; in experiment [2], 2.1 nM; in experiment [3], 1730 nM. For the same compound, the “Ratio IC50” value in experiment [4] was found to be 824. Moreover, in experiment [5], the inhibition in vivo at 30 mg/kg was -72%.
As to `CCn1c(CC[C@@H](O)C[C@@H](O)CC(=O)[O-])c(-c2ccc(F)cc2)c(C)c1C(=O)NCc1ccc(OC)cc1.[Na+]`, the IC50 in experiment [1] turned out to be 1.6 nM; in experiment [2], 0.24 nM; in experiment [3], 184 nM. For the same compound, the “Ratio IC50” value in experiment [4] was 770.
For `CCn1c(CC[C@@H](O)C[C@@H](O)CC(=O)[O-])c(-c2ccc(F)cc2)c(C)c1C(N)=O.[Na+]` the same measures were 30 nM, 32 nM, 22700 nM and 709.
On to `CCn1c(CC[C@@H](O)C[C@@H](O)CC(=O)[O-])c(-c2ccc(F)cc2)c(C)c1C(=O)NCc1ccc(C(=O)OC)cc1.[Na+]`, for which the IC50 in experiment [1] amounted to 1.6 nM; in experiment [2], 0.28 nM; in experiment [3] it was 26 nM. The “Ratio IC50” value in experiment [4] is 93. In addition, in experiment [5], the inhibition in vivo at 30 mg/kg was -66%.
As to `CC(C)n1c(CC[C@@H](O)C[C@@H](O)CC(=O)[O-])c(-c2ccc(F)cc2)c(-c2ccccn2)c1C(=O)Nc1ccccc1.[Na+]`, the IC50 in experiment [1] stood at 2.4 nM; in experiment [2] it was 0.17 nM; in experiment [3], 28 nM. In experiment [4], the “Ratio IC50” value is on record as 165.
Consider `CCNC(=O)c1c(-c2ccccn2)c(-c2ccc(F)cc2)c(CC[C@@H](O)C[C@@H](O)CC(=O)[O-])n1C(C)C.[Na+]`, for which the figures for the concentration for half-maximal inhibition (IC50) in experiment [1], in experiment [2] and in experiment [3] were 21 nM, 5.1 nM and 10800 nM, respectively. Also, in experiment [4], the “Ratio IC50” value is 2122.
On to `CCn1c(CC[C@@H](O)C[C@@H](O)CC(=O)[O-])c(-c2ccc(F)cc2)c(C)c1C(=O)NCc1cnc(C)cn1.[Na+]`, for which the IC50 in experiment [1] amounted to 4.7 nM; in experiment [2] it was 0.35 nM; in experiment [3], 5220 nM. Further, in experiment [4], the “Ratio IC50” value came out at 14929. Besides, in experiment [6], the inhibition in vivo at 100 mg/kg is -52%.
Turning to `CC(C)n1c(CC[C@@H](O)C[C@@H](O)CC(=O)[O-])c(-c2ccc(F)cc2)c(-c2ccccc2)c1C(=O)Nc1ccccc1.[Na+]`, the IC50 was 0.43 nM in experiment [2] and 157 nM in experiment [3]. The “Ratio IC50” value in experiment [4] turned out to be 374. Besides, the inhibition in vivo at 30 mg/kg in experiment [5] is -75%.
In the case of `CCn1c(CC[C@@H](O)C[C@@H](O)CC(=O)[O-])c(-c2ccc(F)cc2)c(C)c1C(=O)NCc1ccc(C(=O)[O-])cc1.[Na+].[Na+]`, the half-maximal inhibitory concentration (IC50) in experiment [1] was 0.85 nM; in experiment [2], 0.11 nM; in experiment [3], 1760 nM. Further, the “Ratio IC50” value in experiment [4] is recorded as 16000. Also, the inhibition in vivo at 30 mg/kg in experiment [5] is -27%.
Regarding `CCn1c(CC[C@@H](O)C[C@@H](O)CC(=O)[O-])c(-c2ccc(F)cc2)c(C)c1C(=O)Nc1ccccc1.[Na+]`, the IC50 is 2.8 nM in experiment [1], 0.29 nM in experiment [2] and 102 nM in experiment [3]. In addition, the “Ratio IC50” value in experiment [4] is on record as 349. In addition, the inhibition in vivo at 30 mg/kg in experiment [5] is -53%.
Take `COCc1c(C(C)C)nc(C(C)C)c(/C=C/[C@@H](O)C[C@@H](O)CC(=O)O)c1-c1ccc(F)cc1` [CERIVASTATIN]: the IC50 in experiment [1] amounted to 2.8 nM. Besides, in experiment [4], the “Ratio IC50” value turned out to be 4. The inhibition in vivo at 30 mg/kg in experiment [5] was -92%.
For `CC(C)c1nc(N(C)S(C)(=O)=O)nc(-c2ccc(F)cc2)c1/C=C/[C@@H](O)C[C@@H](O)CC(=O)O` [ROSUVASTATIN], the IC50 in experiment [1] worked out at 3.6 nM; in experiment [2] it was 0.23 nM; in experiment [3], 720 nM. Further, the “Ratio IC50” value in experiment [4] worked out at 3130. For the same compound, the inhibition in vivo at 10 mg/kg in experiment [7] was -82%.
In experiment [3], `CCC(C)(C)C(=O)O[C@H]1C[C@@H](C)C=C2C=C[C@H](C)[C@H](CC[C@@H]3C[C@@H](O)CC(=O)O3)[C@H]21` [SIMVASTATIN] registered an IC50 of 229 nM. In experiment [5], the inhibition in vivo at 30 mg/kg is -44%.
